Source: ChEMBL document CHEMBL1133940, “A novel class of inhibitors for steroid 5alpha-reductase: synthesis and evaluation of umbelliferone derivatives” (Bioorg Med Chem Lett, 2001)
“And” between values parts separate entries of the source, which are not always exact repeats. Identical values can stand only once.

Each compound was assayed against T1, 3-oxo-5-alpha-steroid 4-dehydrogenase 1 (Homo sapiens, UniProt P18405) (assay: Inhibitory activity against 5-alpha-reductase type 1 in cell culture system using LNCaP cells (androgen-sensitive human prostatic cancer cell line)).
T1 sequence (P18405 whole entry): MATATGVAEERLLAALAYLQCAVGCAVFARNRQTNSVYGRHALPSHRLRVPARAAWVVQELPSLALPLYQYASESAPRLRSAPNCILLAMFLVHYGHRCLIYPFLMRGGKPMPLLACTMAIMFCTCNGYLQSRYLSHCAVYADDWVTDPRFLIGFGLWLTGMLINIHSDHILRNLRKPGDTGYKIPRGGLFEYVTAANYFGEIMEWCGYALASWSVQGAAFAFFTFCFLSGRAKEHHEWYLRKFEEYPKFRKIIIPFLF
Type: cell-based
Method in brief: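 LNCaP cells (express 5aR-1 only) seeded at 2×10⁵ cells/mL/well, grown 24 h in medium with 5% hormone-free FBS. Then exposed to [³H]-testosterone plus test sample (final 0.5% DMSO) for 18 h. Medium extracted with ethyl acetate, [³H]-T and [³H]-DHT separated by TLC. Conversion = DHT radioactivity/(T+DHT). IC50 ([…]) relative to 0.5% DMSO control.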

Structure (SMILES) | IC50
CC(C)(C)NC(=O)[C@H]1CC[C@H]2[C@@H]3CC[C@H]4NC(=O)C=C[C@]4(C)[C@H]3CC[C@]12C [FINASTERIDE] | 53.1 µM and 53 µM
C=CCc1c(OCCO)ccc2ccc(=O)oc12 | > 81.2 µM
C#CC(C)(C)Oc1ccc2ccc(=O)oc2c1CC=C | > 14.9 µM
C#CCOc1ccc2ccc(=O)oc2c1 | > 99.9 µM
C=CCc1c(OC(=O)c2ccccc2)ccc2ccc(=O)oc12 | 0.49 µM
C#CC(C)(C)Oc1ccc2ccc(=O)oc2c1 | > 87.6 µM
C=CCc1cc2ccc(=O)oc2cc1O | 8.41 µM and 8.4 µM
C=CCc1c(OC(C)(C)C=C)ccc2ccc(=O)oc12 | 50.3 µM
C=CCOc1ccc2ccc(=O)oc2c1 [7-ALLYLOXYCOUMARIN] | > 98.9 µM
C=CC(C)(C)Oc1ccc2ccc(=O)oc2c1 | 1.3 µM
O=c1ccc2ccc(O)cc2o1 [UMBELLIFERONE] | > 123 µM
C=CCc1c(OC)ccc2ccc(=O)oc12 | > 18.5 µM
C=CCc1c(OCC(C)=O)ccc2ccc(=O)oc12 | > 77.4 µM
C=CCc1c(OC(=O)Nc2ccccc2)ccc2ccc(=O)oc12 | 0.622 µM and 0.62 µM
C=CCc1c(OCc2ccccc2)ccc2ccc(=O)oc12 | > 13.7 µM
C=CCc1c(O)ccc2ccc(=O)oc12 | 0.989 µM and 0.99 µM
C=CCc1c(OC(C)=O)ccc2ccc(=O)oc12 | 0.819 µM and 0.82 µM
